Source: PubChem (Broad Institute)
Rows were chosen to be rich in hits. Some 2.9% of all compounds tested hit in one or more screens of this group.
S100A4 MyoIIA: blocks human S100A4 binding to myosin IIA peptide | AID 652163 | S100A4/TAMRA-MyoIIA peptide fluorescence polarization | inhibition, % at 10.7 µM | 0.14% of 360,000 active;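 active = mean inhibition of at least 70% across replicates, with every replicate also reaching that level; inconclusive = mean inhibition reaches 70% but some replicates fall short; inactive = mean inhibition below 70%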
Target sequence (P26447 whole entry, looked up): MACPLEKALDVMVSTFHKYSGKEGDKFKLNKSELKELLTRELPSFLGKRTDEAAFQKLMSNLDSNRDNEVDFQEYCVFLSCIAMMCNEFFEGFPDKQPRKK
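Material: S100A4 monomer protein / Buffer or medium: 50 mM HEPES pH 7.2, 10 mM CaCl2, 100 mM KCl / Times: 5 min incubation before reading / Benchmarks: neutral control DMSO, positive control TFP / Reagent: labelled myosin peptide probe, 5 nM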
DENV2 CPE: protects cells from dengue virus 2 cytopathic effect | DENV2-infected cells, cytopathic effect rescue, plate reader | CPE inhibition, % at 9.99 µM | 1.7% of 350,000 active | AID 651640; in the data active = CPE inhibition above about 20%, passing the limit was not always enough; inconclusive = no clear call, values can overlap the other calls; tested in BHK-21 cells;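 note: 0% = median of neutral control wells and 100% = median of positive control wells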
PGC1a acetyl inh: lowers PGC1a acetylation signal in U2OS cells. AlphaScreen anti-acetyl-lysine; with virally co-expressed GCN5 acetyltransferase. inhibition, % at 15.6 µM. 0.17% of 350,000 active. AID 651687;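 active = every replicate shows inhibition of at least 40%; inconclusive = mean inhibition at least 40% but some replicate below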;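 note: 0% = neutral control wells and 100% = positive control wells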
C2C12 statin: protects C2C12 myotubes from simvastatin toxicity; ATP luminescence, 48 h; scaled: DMSO 0, geranylgeraniol control 100; rescue of ATP level, % at 7.49 µM; 0.78% of 330,000 active; AID 602340;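 active = mean ATP rescue above about 67%, or every replicate alone reaching that limit, limit read from the data, passing the limit was not always enough; inconclusive = no clear call, values can overlap the other calls; inactive = mean under the limit and some replicate under it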;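 note: myotubes were challenged with 10 µM simvastatin during compound exposure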
SIRT5 inh: blocks human SIRT5 desuccinylation of peptide. Q9NXA8. Purified SirT5, succinyl-peptide AMC, trypsin-coupled fluorescence. inhibition, % at 15 µM. 1.1% of 330,000 active; in the data active = inhibition above about 15%; inconclusive = no clear call, values can overlap the other calls
Target sequence (Q9NXA8 whole entry, looked up): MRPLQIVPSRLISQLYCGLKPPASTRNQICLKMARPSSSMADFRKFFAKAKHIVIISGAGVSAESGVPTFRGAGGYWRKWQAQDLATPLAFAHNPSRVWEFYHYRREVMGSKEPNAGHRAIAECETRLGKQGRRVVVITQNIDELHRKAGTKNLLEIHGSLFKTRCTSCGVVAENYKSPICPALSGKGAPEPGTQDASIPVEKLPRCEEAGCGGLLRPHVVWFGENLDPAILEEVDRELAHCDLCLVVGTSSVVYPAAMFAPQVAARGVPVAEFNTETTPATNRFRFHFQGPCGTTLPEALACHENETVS
Starred values were filed as active, the others as inactive; ! = a repeat was not active.

Screening CC(C)(C)c1n[nH]c2c1CCCC2 returned S100A4 MyoIIA -6, DENV2 CPE -9 and SIRT5 inh 42*.
O=C(C[C@H]1C[C@H]2c3cc(NC(=O)Cc4ccncc4)ccc3O[C@H]2[C@H](CO)O1)NCc1ccccn1 was read as S100A4 MyoIIA 96*, PGC1a acetyl inh 6, C2C12 statin 6 and SIRT5 inh -4.
For Cn1c(N)c(C(=O)N/N=C/c2ccccc2)sc1=S the results were S100A4 MyoIIA -2, DENV2 CPE -6, PGC1a acetyl inh -6 and SIRT5 inh 1.
`CN1C(=O)c2cc(NC(=O)c3cccc(F)c3)ccc2OC[C@H]2O[C@@H](CC(=O)N3CCc4ccccc4C3)CC[C@H]21` gave S100A4 MyoIIA -9, DENV2 CPE 31*, PGC1a acetyl inh -2, C2C12 statin -14 and SIRT5 inh -2.
Screening CC(Cc1ccccc1)N/C=C1\CC(=O)NC1=O (stereo unspecified) returned PGC1a acetyl inh -1 and C2C12 statin 80*.
O=C(CNC(=O)c1ccc(Cl)cc1)N/N=C/C=C/c1ccccc1 was read as S100A4 MyoIIA -4, DENV2 CPE -4 and SIRT5 inh -8.
Cc1ccc(CC(=O)Nc2cccc(C(=O)Nc3c(C)n(C)n(-c4ccccc4)c3=O)c2)cc1C was read as S100A4 MyoIIA -5, DENV2 CPE 31*, PGC1a acetyl inh 21, C2C12 statin 1 and SIRT5 inh 0.
Screening CCC(=O)N(C)C[C@@H]1Oc2ncc(-c3ccc(C#N)cc3)cc2C(=O)N([C@H](C)CO)C[C@H]1C returned S100A4 MyoIIA -6, DENV2 CPE 12, PGC1a acetyl inh -3, C2C12 statin 7 and SIRT5 inh -7.
Screening COc1ccc(NC(=O)N(C)C[C@H]2OCc3cnnn3CCCC(=O)N([C@@H](C)CO)C[C@H]2C)c(OC)c1 returned S100A4 MyoIIA 6, DENV2 CPE 26*!, PGC1a acetyl inh 1, C2C12 statin 11 and SIRT5 inh -11.
Screening C[C@@H]1CN([C@@H](C)CO)C(=O)c2cccc(NC(=O)Nc3ccc4c(c3)OCO4)c2O[C@@H]1CN(C)C returned S100A4 MyoIIA 5, DENV2 CPE 24*, PGC1a acetyl inh 4, C2C12 statin 8 and SIRT5 inh 0.
For CCN(CC)S(=O)(=O)c1ccc(N2CCOCC2)c(NC(=O)c2ccc(NC(C)=O)cc2)c1 the results were S100A4 MyoIIA -3, DENV2 CPE 0, PGC1a acetyl inh -1 and SIRT5 inh 15*.
Screening COc1ccc(C(=O)N2CCN(C3CCCCC3)CC2)cc1OC returned S100A4 MyoIIA 0, DENV2 CPE 31*, PGC1a acetyl inh -14, C2C12 statin 41 and SIRT5 inh 5.
`Cc1ccc(S(=O)(=O)Nc2ccc3c(c2)C(=O)N([C@@H](C)CO)C[C@@H](C)[C@H](CN(C)Cc2ccc(-c4ccccc4)cc2)O3)cc1` gave S100A4 MyoIIA 2, DENV2 CPE 0, PGC1a acetyl inh -23, C2C12 statin 14 and SIRT5 inh -4.
`O=C(O)CCCC(=O)N1CCc2cc(S(=O)(=O)N3CCc4ccccc43)ccc21` gave S100A4 MyoIIA -6, DENV2 CPE 18, PGC1a acetyl inh -10, C2C12 statin 6 and SIRT5 inh 28*.
`C[C@H](CO)N1C[C@H](C)[C@H](CN(C)C(=O)NC2CCCCC2)Oc2c(NC(=O)c3cnccn3)cccc2C1=O` gave S100A4 MyoIIA 4, DENV2 CPE 6, PGC1a acetyl inh 2, C2C12 statin 1 and SIRT5 inh 1.
CCN(CCCNC(=O)C1CCC(=O)N1Cc1ccccc1Cl)c1cccc(C)c1 (stereo unspecified) was read as PGC1a acetyl inh -6 and C2C12 statin -13.
COCCNC(=O)C[C@H]1C[C@@H]2c3cc(NC(=O)COC)ccc3O[C@@H]2[C@@H](CO)O1 was read as S100A4 MyoIIA 2, DENV2 CPE -3, PGC1a acetyl inh 17, C2C12 statin -3 and SIRT5 inh 3.
Screening C=C(C)C(=O)N1CC2(CC(c3cccc(NC(=O)COc4ccc(Cl)cc4)c3)=NO2)C[C@@H]1C(N)=O (stereo partly specified) returned S100A4 MyoIIA 0, DENV2 CPE 34*, PGC1a acetyl inh -8, C2C12 statin 4 and SIRT5 inh -1.
O=C(c1cccc(F)c1)N1CC[C@@H]2[C@H]1c1cc(C#Cc3cccc(F)c3)ccc1N[C@@H]2CO was read as S100A4 MyoIIA -10, DENV2 CPE -4, PGC1a acetyl inh 1, C2C12 statin 0 and SIRT5 inh -3.
For CN(C[C@H]1N[C@@H](CO)[C@H]1c1ccc(-c2cccnc2)cc1)C(=O)CC1CC1 the results were S100A4 MyoIIA -13, DENV2 CPE 1, PGC1a acetyl inh -6, C2C12 statin 0 and SIRT5 inh -3.
For O=C(Nc1cc(C(=O)Nc2ccccc2C(=O)O)cc(C(=O)Nc2ccccc2C(=O)O)c1)c1ccccc1 the results were S100A4 MyoIIA -6, DENV2 CPE -1, C2C12 statin 4 and SIRT5 inh 25*.
COc1ccccc1Cc1c(-c2ccc(Cl)cc2)nc2c(C)cc(Br)cn12 was read as S100A4 MyoIIA -11, DENV2 CPE -6, PGC1a acetyl inh 1, C2C12 statin -11 and SIRT5 inh 0.
`CCN(CC)C(=O)c1[nH]cnc1C(=O)NCC(=O)OC(C)(C)C` gave S100A4 MyoIIA 43, DENV2 CPE -8, PGC1a acetyl inh 4, C2C12 statin 93* and SIRT5 inh -4.
Screening C[C@@H]1CN([C@H](C)CO)C(=O)Cc2cc(NS(=O)(=O)c3cccs3)ccc2O[C@H]1CN(C)Cc1ccccc1 returned S100A4 MyoIIA 0, DENV2 CPE 0, PGC1a acetyl inh 12, C2C12 statin 18 and SIRT5 inh 5.
`COc1ccc(NC(=O)N(C)C[C@H]2OCCCC[C@@H](C)Oc3ccc(NC(=O)CCC(F)(F)F)cc3C(=O)N([C@@H](C)CO)C[C@@H]2C)cc1` gave S100A4 MyoIIA 1, DENV2 CPE -9, PGC1a acetyl inh -6, C2C12 statin -15 and SIRT5 inh 3.
C[C@@H]1CN([C@H](C)CO)C(=O)c2cc(NC(=O)Nc3ccccc3)ccc2O[C@H]1CN(C)C(=O)Nc1cccc2ccccc12 was read as S100A4 MyoIIA -5, DENV2 CPE 19, PGC1a acetyl inh 1, C2C12 statin 6 and SIRT5 inh 2.
COc1ccc(CC(=O)N2CCCC(C)C2)cc1 (stereo unspecified) was read as PGC1a acetyl inh -8.
For O=C(CC1CC1)N1CC[C@@H]2[C@@H](CO)Nc3ccc(-c4cccc(F)c4)cc3[C@@H]21 the results were S100A4 MyoIIA -2, DENV2 CPE 1, PGC1a acetyl inh 14, C2C12 statin 1 and SIRT5 inh 1.
For COc1ccc(CN(C)C[C@H]2Oc3c(NS(=O)(=O)c4ccccc4)cccc3C(=O)N([C@@H](C)CO)C[C@@H]2C)cc1 the results were S100A4 MyoIIA 6, DENV2 CPE 14, PGC1a acetyl inh 4, C2C12 statin 15 and SIRT5 inh 0.
N#C[C@@H]1[C@@H](c2ccc(/C=C/c3ccccc3)cc2)[C@@H](CO)N1C(=O)C1CCCC1 was read as S100A4 MyoIIA 4, DENV2 CPE 26*, PGC1a acetyl inh 10, C2C12 statin 4 and SIRT5 inh 7.
`O=C(C[C@H]1C[C@H]2c3cc(NC(=O)NC4CCCCC4)ccc3O[C@H]2[C@@H](CO)O1)NCC(F)(F)F` gave S100A4 MyoIIA 15, DENV2 CPE 4, PGC1a acetyl inh 4, C2C12 statin -8 and SIRT5 inh 8.
`CC(=O)N(C)C[C@@H]1Oc2cc(-c3ccncc3)ccc2S(=O)(=O)N([C@H](C)CO)C[C@@H]1C` gave S100A4 MyoIIA -65, DENV2 CPE 29*, PGC1a acetyl inh -3, C2C12 statin -10 and SIRT5 inh 0.
For C[C@@H]1CN([C@@H](C)CO)C(=O)c2cccc(NC(=O)C3CCCCC3)c2O[C@H]1CN(C)Cc1ccc(-c2ccccc2)cc1 the results were PGC1a acetyl inh 18.
